Source: PubChem
NALP3 yeast inh = blocks the NALP3 inflammasome reconstituted in yeast | Yeast reconstituted NLRP3/ASC/caspase-1, beta-gal luminescence, 24 h | inhibition, % at 10 µM | hit rate 0.39% among 330,000 | AID 2825;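 active = inhibition of 50% or more; inactive = inhibition below 50%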
MC4R ag barr = human MC4R agonism via beta-arrestin | P32245 | U2OS MC4R beta-arrestin complementation, luminescence; percent of melanotan II response, DMSO zero | activation, % at 8.9 µM | hit rate 0.98% among 360,000 | AID 540308;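 active = activation above a per-plate cutoff, the mean activation of sample wells on that plate plus 3 SD, cut at about 8% in these data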
Target sequence (P32245 whole entry, looked up): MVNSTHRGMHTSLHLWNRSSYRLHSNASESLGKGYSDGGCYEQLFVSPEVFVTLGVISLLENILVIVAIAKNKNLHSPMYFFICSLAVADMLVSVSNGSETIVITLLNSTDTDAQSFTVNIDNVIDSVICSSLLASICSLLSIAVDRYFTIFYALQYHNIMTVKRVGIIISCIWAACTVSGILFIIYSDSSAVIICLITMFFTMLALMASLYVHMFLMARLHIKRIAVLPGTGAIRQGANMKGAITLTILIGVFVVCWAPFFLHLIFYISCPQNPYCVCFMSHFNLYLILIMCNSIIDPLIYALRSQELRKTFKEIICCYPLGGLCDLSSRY
A1 inh = inhibitors of the anti-apoptotic protein A1, read as caspase activation | hit rate 0.066% among 330,000 | MEF A1-2A-BIM cells, Caspase-Glo 3/7 luminescence, 3 h; percent of clofoctol response, vehicle zero | caspase activation, % (concentration not given with the values);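 active = over half of replicate activation scores above 10%, or exactly half above 10 with the replicate mean above 10; inconclusive = replicate mean below 10 yet half the replicates above 10; inactive = over half of replicates below 10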
Tb MetRS inh = Trypanosoma brucei MetRS inhibition | purified T. brucei MetRS, ATP depletion, Kinase-Glo luminescence | inhibition, % at 11.9 µM | hit rate 0.4% among 360,000 | AID 624268;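 active = inhibition above a per-plate cutoff of the control wells' mean inhibition plus 3 SD, cut at about 5.5% in these data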
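technique = Kinase-Glo luminescence, ATP depletion format | system = purified MetRS (methionyl-tRNA synthetase) enzyme from Trypanosoma brucei | timing = 15 min preincubation, 2 h reaction, all 25 °C | evaluation = percent inhibition versus plate control medians | dosing = single dose, 11.9 µM final nominal, 0.9% final DMSO | also added = substrates ATP, L-methionine and bulk Escherichia coli tRNA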
MC4R antagonist = antagonists of human melanocortin 4 receptor (MC4R). MC4R-expressing cells, MTII-stimulated cAMP, LANCE TR-FRET. inhibition, % at 6.5 µM. hit rate 0.48% among 360,000. P32245;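 active = inhibition above its plate's cutoff, the mean of tested wells on that plate plus 3 SD, cut at about 29% in these data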
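System: U2OS-MC4R stable cell line; Technique: Eu-cAMP/anti-cAMP TR-FRET, emission 671 nm; Repeats: single well per compound; Also added: Melanotan II; Dosing: one concentration, 6.5 µM nominal; Schedule: 30-min compound, 1-h challenge, 1-h detection, room temperature.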
NALP1 yeast inh = NALP1 inhibition. S. cerevisiae NALP1/ASC/caspase-1 growth, X-gal OD620, 72 h. inhibition, % at 10 µM. hit rate 0.61% among 280,000; in the data active = inhibition mostly above about 24%, no sharp cut-off; inactive = mostly below about 32%
A number is an active result; 0 = inactive; ? = inconclusive; - = not tested or not shown. The list is not random: actives were taken first. Their share in the collection is about 2.5%.

SMILES	NALP3 yeast inh	MC4R ag barr	A1 inh	Tb MetRS inh	MC4R antagonist	NALP1 yeast inh
CC1=C(C(=O)N2CCOCC2)CC(CC(=O)NC2CC2)C(=O)N1Cc1ccc(F)cc1 (centres undefined)	-	-	-	0	-	-
Cc1ccc(/C=N/Nc2ccnc3cc(Cl)ccc23)c(C)c1	0	0	0	0	0	60
COC(=O)c1nc(NNC(=O)c2ccccc2)sc1-c1ccccc1	0	0	0	0	0	0
CC(C)(C)OC(=O)NCc1ccc(NC(=O)c2nc[nH]c2C(=O)N[C@@H](Cc2ccccc2)C(=O)OC(C)(C)C)cc1	0	0	0	0	0	-
C[C@@H](CN1CCC[C@H]1CN1C(N)=NC[C@@H]1Cc1ccccc1)N1C[C@@H](Cc2ccccc2)N(CCc2ccc(Cl)c(Cl)c2)C1=N	0	0	0	0	32.7	-
Cc1nn(CCO)c2nc(-c3cccs3)cc(C(F)(F)F)c12	0	8.5	0	0	0	0
CCC(=O)c1c(CC)c2n3c1CC[C@H]3CCC2	0	0	0	0	0	-
COc1ccc2cc1Oc1ccc(cc1)CC1c3c(cc(OC)c4c3Oc3cc5c(cc3O4)CCNC5C2)CCN1C (centres undefined)	0	45.0	0	0	0	-
CCOC(=O)Cn1c(=O)oc2cc(S(=O)(=O)NCCC(C)C)ccc21	0	0	0	0	0	41
CCc1ccc(S(=O)(=O)/N=C2/C=C(Sc3ncn[nH]3)C(=O)c3ccccc32)cc1	-	0	0	0	60.0	0
COc1ccc(OC)c(CNc2nc3ccccc3n2CCN2CCCCC2)c1	0	0	0	0	0	0
Cc1cccc(C)c1NC(=O)C1CCCN(CCCc2ccccc2)C1 (centres undefined)	-	0	-	0	0	42
CCOC(=O)CCCNS(=O)(=O)c1c(C)ccc2nsnc12	0	0	6.6	0	0	0
O=C(Nc1ccc2oc(-c3ccncc3)nc2c1)c1ccccc1F	0	0	0	0	0	0
O=c1cc(CNCCCO)c2ccccc2[nH]1	0	0	0	0	0	26.4
Cc1c(C=O)c(C=O)c(C)n1Cc1ccccc1	0	0	9.3	0	0	37
CC(=O)C1CCC2C3CCC4CC(OC(=O)CCC(=O)O)CCC4(C)C3C(=O)CC12C (centres undefined)	-	0	-	0	0	-
COc1cccc(OC)c1NC(=O)Cn1nc(C)c2ccccc2c1=O	0	0	0	0	0	0
CCOC(=O)c1c(-c2ccccc2)cn2ccccc12	0	0	0	0	0	25.1
O=[N+]([O-])c1ccc(OCCOc2ccccc2/C=N/n2cnnc2)cc1	0	0	0	0	0	33.8
O=C(O)C1CCCCC1C(=O)Nc1ccc(S(=O)(=O)N2CCOCC2)cc1 (centres undefined)	-	0	-	0	0	-
Cc1cccc(NC(=O)CN2C(=O)CCS(=O)(=O)c3ccccc32)c1C	0	0	0	0	0	0
CCc1nnc(NC(=O)CSc2nnc(CNc3ccc(F)cc3)n2C2CCCCC2)s1	0	0	0	0	0	32
COc1ccc(Nc2ccc3c(c2)=NC2(CCCCC2)[N+]=3[O-])cc1	0	0	0	0	0	39.9
Cc1cc2ncn(S(=O)(=O)N3CCOCC3)c2cc1C	0	0	0	0	0	0
SMILES	NALP3 yeast inh	MC4R ag barr	A1 inh	Tb MetRS inh	MC4R antagonist	NALP1 yeast inh
COc1ccc(C2C=CC(=O)CC2)c(OC)c1 (centres undefined)	-	-	-	0	-	-
COc1cc(C(=O)NNC(=O)c2ccccc2OCc2c(C)noc2C)cc(OC)c1OC	0	0	0	0	0	-
COc1ccc2cc(C)c3nnc(SCC(=O)Nc4nc(-c5ccc(F)cc5)cs4)n3c2c1	0	0	16	0	0	0
CC(C)(C)c1cc2cccnc2n1Cc1cccc(Cl)c1	0	0	0	0	0	46
C[C@H]1CN([C@@H](C)CO)S(=O)(=O)c2ccc(Br)cc2O[C@H]1CN(C)C(=O)c1cccc(F)c1	-	0	-	0	0	-
COc1ccc(-c2cc3ccc(OCC(C)=O)cc3oc2=O)cc1	0	0	?	0	0	0
O=C1C=C(c2ccc3c(c2)oc2ccccc23)C[C@@H](c2ccc(Cl)cc2)C1	0	0	0	0	0	-
ClC(Cl)(Cl)c1nc2ccccc2n2nncc12	0	0	0	0	0	37
O=C(NC(Cc1c[nH]c2ccccc12)C(=O)O)c1ccc(F)cc1 (centres undefined)	0	0	?	0	0	0
CC(/C=C/c1ccco1)=N\NC(=O)CNc1ccc2ccccc2c1	0	0	0	0	0	20
O=C(Nc1ccc(F)c(Cl)c1)C1CCN(c2ncnc3c2nc2n3CCCCC2)CC1	0	0	0	0	0	0
COC(=O)c1ccc(CSc2nnc(C)s2)cc1	0	0	0	0	0	0
CCCN1CCN(CCCNC(=O)c2cc3c(=O)[nH]c4ccccc4c3s2)CC1	0	0	0	0	0	25
COc1ccc(CCNC(=O)c2cc(-c3cc(Cl)ccc3O)n[nH]2)cc1OC	0	0	0	0	0	0
Nc1ccc2c(c1)C/C(=C/c1ccco1)C2=O	0	0	0	0	0	49
CCOc1cccc(CNCCSc2nnnn2C)c1	0	0	0	0	0	27
COc1ccc(NC(=O)NNC(=O)COc2ccc3cc(Br)ccc3c2)cc1OC	0	0	0	0	0	29.9
O=C(CSc1nnc(-c2ccc(Br)cc2)o1)Nc1cccc2ccccc12	0	9.1	0	0	0	0
CC#CCOCC1CNC(=O)O1 (centres undefined)	-	0	-	0	0	-
COc1ccc(S(=O)(=O)Nc2c(NC3CCCCC3)c3ccccc3oc2=O)cc1Cl	0	0	0	0	0	0
COCCNC(=S)N(c1ccccc1)C(C)C	0	0	0	0	0	39.9
COc1ccc(CC(N)c2csc(NC(=O)c3cccc(OC(F)(F)F)c3)n2)cc1 (centres undefined)	-	8.9	-	0	0	-
c1ccc(-n2cc(CNCCc3cscn3)c(-c3ccc4c(c3)OCO4)n2)cc1	0	0	0	0	0	31.5
C[C@@H](C(=O)NCc1ccccc1)N1C(=O)C2CC=CCC2C1=O (some centres undefined)	0	0	0	0	0	36
O=C(NN=C1C2CC3CC(C2)CC1C3)c1cccs1	0	0	0	0	0	41
